# Screening data from PubChem.
# Rows were chosen to be rich in hits. Some 2.3% of all compounds tested hit in one or more screens of this group.
# Rpn11 inh – Rpn11 (human) deubiquitinase inhibition; O00487; human 26S proteasome, Ub4-pepOG fluorescence polarization; 20S core pre-blocked with epoxomicin; inhibition, % at 20 µM; hit rate 0.59% among 360,000; AID 588493;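 active = inhibition at 20 µM, scaled to each plate's controls, above about 33%, limit read from the data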
# MT1-MMP act inh – blocks activation of human MT1-MMP; P50281; HT1080 RFP-PRO-GFP cells, GFP/RFP ratio fluorescence, overnight; percent of plate control window, DMSO zero; GFP/RFP ratio change, % at 20 µM; hit rate 0.061% among 360,000; AID 651647;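 active = GFP/RFP ratio change of at least 30% with cell ATP level not reduced by more than half and red fluorescence within 50% of control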
#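 Material: RFP-PRO-GFP reporter HT1080 cells. Dosing: single-point 20 µM compound, 1% DMSO. Controls: DMSO and RFP-L50D-GFP cell wells. Timing: cells overnight before dosing, compound overnight, 37 °C, 5% CO2. Measure: GFP/RFP fluorescence ratio.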
# CSN inh – inhibitors of human CSN-mediated cullin deneddylation | hit rate 0.38% among 360,000 | inhibition, % at 12.5 µM | AID 651999 | Q92905 | Purified CSN, SCF-Nedd8-OG deneddylation, fluorescence polarization;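 active = pattern-corrected inhibition above about 35%, with an unprinted fluorescence ratio check between 0.5 and 1.5, limit read from the data, passing the limit was not always enough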
#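 test system = HEK293T-derived human Csn5 enzyme | amount = 0.24 nM Csn5 enzyme, final concentration | medium = Tris/NaCl/DTT buffer, pH 7.5 | schedule = 90 min reaction at room temperature | signal = FP | evaluation = inhibition of Csn5 cleavage, % | compound dosing = single dose of 12.5 µM compound with 0.25% DMSO | probe or stimulus = 10 nM SCFSkp2-Nedd8OG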
# SUMO1-SIM PPI – SUMO1-SIM interaction modulation. P63165. SUMO1 binding to a labelled peptide, TR-FRET, 1 h. inhibition, % at 20 µM. hit rate 0.33% among 360,000; in the data active = inhibition above about 37%
# SKN-1 inh – blocks SKN-1 activity in C. elegans; C. elegans VP596 Pgst-4::GFP/RFP ratio, acrylamide-induced, 24 h; inhibition, % at 21.8 µM; hit rate 0.49% among 360,000; AID 624304;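 active = interference check ratio from 0.5 to 1.5 plus GFP to RFP signal ratio inhibition reaching or exceeding a fixed threshold, cut at about 30% in these data, passing the limit was not always enough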
# DNMT1 block – DNMT1 (human) enzyme inhibition; AID 588458; DNMT1 molecular beacon, Hinp1I cleavage, fluorescence; hit rate 0.83% among 360,000; inhibition (reported as % activation of signal), % at 10 µM; in the data active = inhibition above about 50%
# Beacon interf DR – beacon fluorescence artifact, dose response counter-screen. shares compounds with DNMT1 block. molecular beacon fluorescence, spectral interference counter-screen. IC50, µM. 200 tested, under 10 active. AID 602382; call rule not given here
# DNMT1 confirm – DNMT1 inhibition confirmation, single concentration | inhibition, % at 10 µM | hit rate 8% among 2,300 | shares compounds with DNMT1 block | DNMT1 molecular beacon HinP1I cleavage, fluorescence;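 active = average inhibition of at least 30% in the single-concentration confirmation test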
# DNMT1 interf – shows spectral interference in the DNMT1 beacon assay | shares compounds with DNMT1 block | DNMT1 molecular beacon spectral interference counterscreen, fluorescence 485/520 | activation (fluorescence interference), % at 10 µM | AID 602387 | hit rate 1% among 2,300;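 active = activation of at least 30% at 10 µM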;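 also: DNMT1 catalytic domain with a HinP1I cleavage step and a FAM/dabcyl DNA beacon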
# Hits are given with their value; – = inactive; · = no result given.
SMILES,Rpn11 inh,MT1-MMP act inh,CSN inh,SUMO1-SIM PPI,SKN-1 inh,DNMT1 block,DNMT1 confirm,DNMT1 interf,others
Oc1ccc(Br)cc1/C=N/n1c(-c2ccccc2)n[nH]c1=S,–,–,–,–,–,82,–,–,
Cc1ccc(Nc2nc(=O)c3cc([N+](=O)[O-])ccc3s2)cc1,–,–,–,–,–,59,–,–,
COc1ccc(C(CNC(=O)COc2ccccc2C#N)N2CCOCC2)cc1 (stereo not drawn),–,–,–,–,–,104,–,–,
O=C(Nc1ccc(F)c(Cl)c1)C1Cc2c(-c3cccc(F)c3)ccnc2O1 (stereo not drawn),–,–,–,–,–,–,·,·,
CCCCn1c(N)c(-c2nc3ccccc3o2)c2c([N+](=O)[O-])nn(C)c(=O)c21,–,–,–,–,–,87,–,–,
O=C(/C=C/c1ccc(Br)o1)NCc1ccccc1,–,–,–,–,–,74,–,–,
COc1ccc(OC)c(CN2C(=O)CN(S(C)(=O)=O)CC2(C)C(=O)NCc2ccccc2)c1 (stereo not drawn),·,–,–,–,–,·,·,·,
COc1ccc([N+](=O)[O-])cc1NC(=O)CCS(=O)(=O)c1ccc(Br)cc1,–,–,–,–,–,79,–,–,
COC(=O)[C@@]12C[C@@H](CC(=O)NCc3ccc(C)o3)C(=O)N(Cc3ccc4c(c3)OCO4)C1=CCC(C)(C)C2,·,–,–,–,–,·,·,·,
CC1=NN(c2cccc(C(=O)O)c2)C(=O)/C1=C\C=C\c1ccco1,–,–,–,–,–,106,107,–,Beacon interf DR=–
Fc1ccc(-c2cc(-c3cccs3)cc(-c3ccccc3)n2)cc1,–,–,–,–,–,–,·,·,
CN(Cc1cn(Cc2cccc(C(F)(F)F)c2)nn1)C1CN(Cc2cn(Cc3cccc(C(F)(F)F)c3)nn2)S(=O)(=O)C1 (stereo not drawn),·,–,–,–,–,·,·,·,
Nc1sc(-c2ccccc2)cc1C(=O)N1CCNCC1,·,–,–,–,–,·,·,·,
O=C(CSc1nc(-c2ccccc2)nc2ccccc12)Nc1cccc(C(=O)O)c1,–,–,–,–,–,–,·,·,
CCS(=O)(=O)N1CCC(C(=O)NCc2ccc3c(c2)OCO3)CC1,–,–,–,–,–,–,·,·,
COc1cc2oc(=O)cc(-c3ccc(-c4ccc(OC(F)(F)F)cc4)cc3)c2c(OC)c1OC,–,–,–,–,–,61,–,–,
C=C(C)CNC(=O)CCc1nnc(C2(c3ccc(Cl)cc3)CCC2)o1,–,–,–,–,–,–,·,·,
O=C(C(=O)N1CCC(Cc2ccccc2)CC1)c1ccccc1,·,–,–,–,–,·,·,·,
CCOC(=O)[C@]12CCCC=C1N(CCc1ccc(OC)c(OC)c1)C(=O)[C@H](CC(=O)NCCc1ccccc1OC)C2,·,–,–,–,–,·,·,·,
CCOC(=O)C1=CCN(S(=O)(=O)c2ccc(Br)cc2)C1c1ccccc1 (stereo not drawn),–,–,–,–,–,–,·,·,
CCCOc1cc2c(C#N)c(N3CCCC3)nc(N)c2c(N)n1,–,–,–,51,–,97,–,–,
NS(=O)(=O)c1ccc(NC(=O)COC(=O)c2ccc([N+](=O)[O-])s2)cc1,–,–,–,–,–,70.0,70.5,–,Beacon interf DR=–
O=C(OCc1cn([C@H]2CN(C(=O)C3CCCCC3)[C@@H](c3ccccc3)C[C@@H]2O)nn1)c1ccccc1,–,–,–,–,–,–,·,·,
CSc1ccc(/C=C(\C(=O)O)c2ccc(S(=O)(=O)N3CCCC3)s2)cc1,–,–,–,–,–,86,–,–,
O=C(c1ccco1)N1CCN(C(=O)c2ccc(-c3ccc([N+](=O)[O-])cc3)o2)CC1,–,–,–,74,–,63,–,–,
SMILES,Rpn11 inh,MT1-MMP act inh,CSN inh,SUMO1-SIM PPI,SKN-1 inh,DNMT1 block,DNMT1 confirm,DNMT1 interf,others
CCC1(CC)C(=O)Nc2ccccc21,–,–,–,–,–,75,–,–,
CCCCNC(=O)c1nc(-c2cc3ccccc3[nH]2)oc1-c1ccccc1,·,–,–,–,–,·,·,·,
COc1cc2c(cc1OC)C(C1C(=O)CCCC1=O)N(C(=O)CCl)CC2 (stereo not drawn),–,–,–,–,–,–,·,·,
C=C(C)CCOC(=O)C(CC(=O)O)NCc1ccco1 (stereo not drawn),–,–,–,–,–,63,–,–,
CCOC(=O)[C@]12CCCC=C1N(Cc1ccc(Cl)cc1Cl)C(=O)[C@H](CC(=O)NCCc1ccccc1OC)C2,·,–,–,–,–,·,·,·,
Cn1ncc(N=Cc2c(O)ccc3ccccc23)c1C(=O)Nc1cccc(Cl)c1,–,–,–,–,–,51,–,–,
CC1=C2CCCC[C@@]23C2C(=O)N(C)C(=O)[C@@H]2ON3OC1 (stereo partly drawn),·,–,–,–,–,·,·,·,
Cc1ccc(S(=O)(=O)N2C[C@H]3[C@H]4C(=O)N(c5ccccc5)C(=O)[C@H]4C[C@H](OC(=O)NC4CC4)[C@@]3(O)C2)cc1,–,–,–,–,–,–,·,·,
COc1ccc(C(C)(O)c2nc(-c3ccncc3)cs2)cc1 (stereo not drawn),–,–,–,–,–,–,·,·,
O=Cc1cn(-c2ccccc2)nc1-c1cc2c(ccc3ccccc32)oc1=O,–,–,–,–,–,53,–,–,
Cc1ccsc1/C=N/NC(=O)c1sccc1C,–,–,–,–,–,–,·,·,
O=[N+]([O-])c1ccc(/C=C/c2ccc3cccc(O)c3n2)cc1,–,–,–,–,–,67,–,–,
CCOC(=O)[C@]12CCCC=C1N(CCc1ccc(OC)c(OC)c1)C(=O)[C@H](CC(=O)NCC13CC4CC(CC(C4)C1)C3)C2,·,–,–,–,–,·,·,·,
COc1ccc(/C=C/C(=O)C(C)(C)C)cc1OC,–,–,–,–,–,50,–,–,
CCc1nnc2n1N=C(c1ccc(-c3cc(Cl)ccc3Cl)o1)CS2,–,–,–,–,–,66,–,–,
O=C(Cn1nnc(-c2ccccc2)c1COc1ccc2ccccc2c1)NCC1CC1,–,–,–,–,–,–,·,·,
CCO[C@@H]1OC(C(N)=O)=C[C@H](c2ccc(C(F)(F)F)cc2)[C@H]1CCCO,–,–,–,–,–,70.8,–,–,
